Assay results published in ChEMBL document CHEMBL1123691, “Multisubstrate inhibitors of dopamine beta-hydroxylase. 2. Structure-activity relationships at the phenethylamine binding site” (J Med Chem, 1987).

Columns and labels:
[1] = molecular target: T1, Dopamine beta-hydroxylase (Bos taurus) (UniProt P15101); experiment: Percent inhibition against bovine Dopamine beta hydroxylase (DBH) at 10E-4 M
T1 sequence (whole entry): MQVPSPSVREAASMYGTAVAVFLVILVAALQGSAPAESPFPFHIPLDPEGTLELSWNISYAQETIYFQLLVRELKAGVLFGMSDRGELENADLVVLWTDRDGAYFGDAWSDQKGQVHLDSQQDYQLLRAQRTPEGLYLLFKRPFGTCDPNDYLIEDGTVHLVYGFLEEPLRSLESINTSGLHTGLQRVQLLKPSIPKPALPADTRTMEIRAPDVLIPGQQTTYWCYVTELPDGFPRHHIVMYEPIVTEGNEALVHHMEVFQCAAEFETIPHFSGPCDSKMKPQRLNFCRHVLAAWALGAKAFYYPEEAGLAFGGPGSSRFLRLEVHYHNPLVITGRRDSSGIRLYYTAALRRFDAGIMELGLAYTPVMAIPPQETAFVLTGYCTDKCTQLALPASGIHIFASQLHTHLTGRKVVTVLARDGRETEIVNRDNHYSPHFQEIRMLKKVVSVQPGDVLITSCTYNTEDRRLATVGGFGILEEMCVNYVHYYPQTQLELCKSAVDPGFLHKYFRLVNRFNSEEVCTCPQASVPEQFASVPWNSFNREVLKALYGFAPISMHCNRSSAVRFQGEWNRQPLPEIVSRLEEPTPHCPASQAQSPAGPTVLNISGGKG
How it was run: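 DBH activity measured in the presence of 10^-4 M compound; result expressed as percent inhibition.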

[2] = molecular target: T2, Dopamine beta-hydroxylase (Bos taurus, UniProt P15101)
T2 sequence (P15101 whole entry): T1 sequence (whole entry)

Rattus norvegicus [3] = experiment: Change in DA/NE (Dopamine/Norepinephrine) ratio after oral dosing (50 mg/kg); assay type: functional
How it was run: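 Adult male Okamoto-Aoki SHR given vehicle (5% PEG 400, 1% methocel) or suspended drug orally, two doses 18 h apart. Mesenteric arteries taken 2 h after second dose and homogenized in 0.4 M HClO4 with Na2S2O5 and EDTA at 0 °C. Supernatant incubated 60 min at 37 °C with rat liver COMT and [methyl-3H]-S-adenosylmethionine, pH 9.6 Tris; DA and NE measured.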

[4] = Partition coefficient (logP); assay type: physicochemical; details: octanol/water
How it was run: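 Octanol/pH 7.4 phosphate buffer partitioning at four concentrations, with UV assay of each phase. D taken at infinite dilution by linear regression. pKa by titration in 2:1 MeOH-H2O.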

[5] = molecular target: T1, Dopamine beta-hydroxylase (Bos taurus); experiment: Inhibitor dissociation constant vs. tyramine substrate against Dopamine beta hydroxylase at pH 4.5.
How it was run: (§1)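 Homogeneous purified DBH with specific activity 25-42 units/mg, with tyramine as the varied substrate. The pH 4.5 condition is predominantly ordered: phenethylamine binds before oxygen. The pH 6.6 condition is random. Kis is from standard competitive/noncompetitive kinetic fits, reported as mean ± SEM.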

[6] = molecular target: T2, Dopamine beta-hydroxylase; experiment: Inhibitory Concentration against bovine Dopamine beta hydroxylase (DBH); Range is between (4.9-6.5)
[7] = molecular target: T2, Dopamine beta-hydroxylase; remark: listed apart in the source
[8] = molecular target: T2, Dopamine beta-hydroxylase; remark: listed apart in the source
[9] = molecular target: T2, Dopamine beta-hydroxylase; remark: listed apart in the source
[10] = molecular target: T2, Dopamine beta-hydroxylase; experiment: Inhibitory Concentration against bovine Dopamine beta hydroxylase (DBH); Range is between (7-38).
[11] = molecular target: T2, Dopamine beta-hydroxylase; remark: listed apart in the source
[12] = molecular target: T1, Dopamine beta-hydroxylase (Bos taurus); experiment: Inhibitor dissociation constant vs. tyramine substrate against Dopamine beta hydroxylase at pH 6.0
How it was run: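 Purified homogeneous DBH, specific activity 25-42 units/mg, assayed at pH 6.0 with tyramine as the varied substrate. Kis taken as slope inhibition constant from Cleland COMP/NONCOMP fits; mean ± SEM.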

[13] = molecular target: T2, Dopamine beta-hydroxylase; remark: listed apart in the source
[14] = molecular target: T2, Dopamine beta-hydroxylase; remark: listed apart in the source
[15] = molecular target: T2, Dopamine beta-hydroxylase; experiment: […] against bovine Dopamine beta hydroxylase […]; Range is between (4.2-5.3).
[16] = molecular target: T2, Dopamine beta-hydroxylase; remark: listed apart in the source
[17] = molecular target: T2, Dopamine beta-hydroxylase; remark: listed apart in the source
[18] = molecular target: T2, Dopamine beta-hydroxylase; experiment: Inhibitory Concentration against bovine Dopamine beta hydroxylase (DBH); Range is between (56-72).
[19] = molecular target: T2, Dopamine beta-hydroxylase; remark: listed apart in the source
[20] = molecular target: T2, Dopamine beta-hydroxylase; remark: listed apart in the source
[21] = molecular target: T2, Dopamine beta-hydroxylase; remark: listed apart in the source
[22] = molecular target: T2, Dopamine beta-hydroxylase; remark: listed apart in the source
[23] = molecular target: T2, Dopamine beta-hydroxylase; experiment: Inhibitory Concentration against bovine Dopamine beta hydroxylase (DBH); Range is between (23-41).
[24] = molecular target: T2, Dopamine beta-hydroxylase; experiment: […] against bovine Dopamine beta hydroxylase […]; Range is between (1.8-2.6).
Rattus norvegicus [25] = experiment: Mean arterial blood pressure at 4 hr post drug at ip dose of 50 mg/kg for the indicated number of SHR (spontaneous hypertensive rats) relative to blood pressure before dosing; assay type: functional; details: route intraperitoneal
How it was run: (§2)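 Male Okamoto-Aoki SHR, 16–18 weeks, 275-310 g. Femoral artery cannulated under methohexital (10 mg/kg iv), with 2 h recovery, unrestrained. Drug given ip in 20% DMF or po as suspension in 5% PEG 400/1% methocel. BP recorded every 0.5 h for 5–6 h. Mean arterial BP change at 4 h versus predose; mean ± SEM, n rats; vehicle controls run in parallel.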

[26] = molecular target: T1, Dopamine beta-hydroxylase (Bos taurus); experiment: Inhibitor dissociation constant vs. tyramine substrate against Dopamine beta hydroxylase at pH 6.6; how it was run: as §1
[27] = molecular target: T2, Dopamine beta-hydroxylase; experiment: Inhibitory Concentration against bovine Dopamine beta hydroxylase (DBH); Range is between (0.060-0.0877).
[28] = molecular target: T2, Dopamine beta-hydroxylase; experiment: Inhibitory Concentration against bovine Dopamine beta hydroxylase (DBH); Range is between (1.7-2.4)
[29] = molecular target: T2, Dopamine beta-hydroxylase; remark: listed apart in the source
Rattus norvegicus [30] = experiment: Mean arterial blood pressure at 4 hr post drug at po dose of 50 mg/kg for the indicated number of SHR (spontaneous hypertensive rats) relative to blood pressure before dosing (expt. no. 12); assay type: functional; how it was run: as §2
Rattus norvegicus [31] = experiment: Mean arterial blood pressure at 4 hr post drug at po dose of 50 mg/kg for the indicated number of SHR (spontaneous hypertensive rats) relative to blood pressure before dosing (expt. no. 13); assay type: functional; details: dose 100 mg/kg, in the assay text read “100 mg/kg” for “50 mg/kg”; how it was run: as §2
[32] = molecular target: T2, Dopamine beta-hydroxylase; experiment: Inhibitory Concentration against bovine Dopamine beta hydroxylase (DBH); Range is between (36-102)
[33] = molecular target: T2, Dopamine beta-hydroxylase; experiment: Inhibitory Concentration against bovine Dopamine beta hydroxylase (DBH); Range is between (21-37).
[34] = molecular target: T2, Dopamine beta-hydroxylase; remark: listed apart in the source
[35] = molecular target: T2, Dopamine beta-hydroxylase; experiment: Inhibitory Concentration against bovine Dopamine beta hydroxylase (DBH); Range is between (10-14).
Rattus norvegicus [36] = experiment: Mean arterial blood pressure at 4 hr post drug at ip dose of 100 mg/kg for the indicated number of SHR (spontaneous hypertensive rats) relative to blood pressure before dosing; assay type: functional; details: route intraperitoneal; how it was run: as §2
[37] = molecular target: T2, Dopamine beta-hydroxylase; remark: listed apart in the source
[38] = molecular target: T2, Dopamine beta-hydroxylase; remark: listed apart in the source
[39] = molecular target: T2, Dopamine beta-hydroxylase; remark: listed apart in the source
[40] = molecular target: T2, Dopamine beta-hydroxylase; remark: listed apart in the source

## Cc1ccccc1Cn1cc[nH]c1=S
[1]
  inhibition: 15%

## Cc1cc(Cn2cc[nH]c2=S)ccc1O
[2]
  IC50: 49 µM

## Fc1cccc(Cn2cc[nH]c2=S)c1
Rattus norvegicus [3]
  Increase: 364%
[4]
  logP: 1.7
[5]
  Kis: 0.108 µM
[6]
  IC50: 5.6 µM

## O=[N+]([O-])c1ccc(Cn2cc[nH]c2=S)cc1
[7]
  IC50: 53 µM

## S=c1[nH]ccn1Cc1ccc(Cl)cc1
[8]
  IC50: 96 µM

## COc1c(F)cc(Cn2cc[nH]c2=S)cc1F
[9]
  IC50: 36 µM

## S=c1[nH]ccn1Cc1ccc(Cl)cc1Cl
[10]
  IC50: 17 µM

## COc1cccc(Cn2cc[nH]c2=S)c1
[11]
  IC50: 157 µM

## Cc1cccc(C)c1Cn1cc[nH]c1=S
[1]
  inhibition: 5%

## COc1ccccc1Cn1cc[nH]c1=S
[1]
  inhibition: 68%

## COc1ccc(Cn2cc[nH]c2=S)cc1C
[1]
  inhibition: 72%

## S=c1[nH]ccn1Cc1c(Cl)cccc1Cl
[1]
  inhibition: 7%

## Cc1ccc(Cn2cc[nH]c2=S)cc1
[1]
  inhibition: 34%
[12]
  Kis: 9.77 µM

## COc1c(Cl)cc(Cn2cc[nH]c2=S)cc1Cl
[13]
  IC50: 47 µM

## S=c1[nH]ccn1Cc1ccccc1
[12]
  Kis: 0.83 µM

## Oc1cccc(Cn2cc[nH]c2=S)c1
[14]
  IC50: 148 µM

## Fc1cc(F)cc(CCCn2cc[nH]c2=S)c1
[15]
  IC50: 4.7 µM

## COc1ccc(Cn2cc[nH]c2=S)cc1OC
[1]
  inhibition: 15%

## COc1ccc(Cn2cc[nH]c2=S)cc1Br
[1]
  inhibition: 60%

## S=c1[nH]ccn1Cc1cccc(Cl)c1Cl
[16]
  IC50: 52 µM

## COc1ccc(Cn2cc[nH]c2=S)cc1F
[1]
  inhibition: 67%

## COc1cc(Cl)c(Cn2cc[nH]c2=S)c(Cl)c1
[1]
  inhibition: 32%

## COc1cccc(OC)c1Cn1cc[nH]c1=S
[1]
  inhibition: 10%

## S=c1[nH]ccn1Cc1c(Cl)cc(Cl)cc1Cl
[17]
  IC50: 102 µM

## Oc1c(F)c(F)c(Cn2cc[nH]c2=S)c(F)c1F
[18]
  IC50: 62 µM

## Oc1ccccc1Cn1cc[nH]c1=S
[19]
  IC50: 580 µM

## S=c1[nH]ccn1Cc1ccccc1Cl
[1]
  inhibition: 14%

## COc1ccc(Cn2cc[nH]c2=S)cc1[N+](=O)[O-]
[20]
  IC50: 359 µM

## S=c1[nH]ccn1Cc1cc(Cl)cc(Cl)c1
Rattus norvegicus [3]
  Increase: 197%
[4]
  logP: 1.78
[21]
  IC50: 2.4 µM

## O=C(O)c1ccc(Cn2ccnc2S)cc1
[1]
  inhibition: 1%

## Oc1ccc(Cn2cc[nH]c2=S)cc1Br
[22]
  IC50: 12 µM

## O=[N+]([O-])c1cc(Cn2cc[nH]c2=S)ccc1O
[23]
  IC50: 31 µM

## S=c1[nH]ccn1CCCc1cc(Cl)cc(Cl)c1
[24]
  IC50: 2.1 µM

## Oc1c(F)cc(Cn2cc[nH]c2=S)cc1F
Rattus norvegicus [25]
  Decrease: 36 mmHg
Rattus norvegicus [3]
  Increase: 165%
[4]
  logP: 1.08
[5]
  Kis: 0.0057 µM
[26]
  Kis: 0.039 µM
[27]
  IC50: 0.074 µM

## Oc1ccc(Cn2cc[nH]c2=S)cc1
Rattus norvegicus [25]
  Decrease: 22 mmHg
Rattus norvegicus [3]
  Increase: 92%
[4]
  logP: 1.02

## Oc1ccc(Cn2cc[nH]c2=S)cc1Cl
[28]
  IC50: 2 µM

## Fc1ccc(Cn2cc[nH]c2=S)cc1
[29]
  IC50: 47 µM

## S=c1[nH]ccn1Cc1ccc(Br)cc1
[1]
  inhibition: 43%
[12]
  Kis: 3.42 µM

## Fc1cc(F)cc(Cn2cc[nH]c2=S)c1
Rattus norvegicus [25]
  Decrease: 50 mmHg
Rattus norvegicus [30]
  Decrease: 22 mmHg
Rattus norvegicus [3]
  Increase: 407%
[4]
  logP: 1.98
[5]
  Kis: 0.041 µM
Rattus norvegicus [31]
  Decrease: 28 mmHg

## COc1ccc(Cn2cc[nH]c2=S)cc1C(F)(F)F
[1]
  inhibition: 29%

## OCc1ccc(Cn2ccnc2S)cc1
[1]
  inhibition: 6%

## Oc1cc(Cl)c(Cn2cc[nH]c2=S)c(Cl)c1
[32]
  IC50: 75 µM

## S=c1[nH]ccn1Cc1ccc(Cl)c(Cl)c1
[33]
  IC50: 28 µM

## S=c1[nH]ccn1Cc1cc(Cl)ccc1Cl
[34]
  IC50: 97 µM

## S=c1[nH]ccn1Cc1cccc(Cl)c1
[35]
  IC50: 12 µM

## Oc1c(Cl)cc(Cn2cc[nH]c2=S)cc1Cl
Rattus norvegicus [36]
  Decrease: 28 mmHg
Rattus norvegicus [3]
  Increase: 12%
[37]
  IC50: 0.68 µM

## Oc1ccc(Cn2cc[nH]c2=S)cc1F
Rattus norvegicus [36]
  Decrease: 32 mmHg
Rattus norvegicus [3]
  Increase: 78%
[4]
  logP: 1.12
[38]
  IC50: 1.5 µM

## Oc1ccc(Cn2cc[nH]c2=S)cc1O
[39]
  IC50: 2.2 µM

## Oc1ccc(Cn2cc[nH]c2=S)cc1C(F)(F)F
[40]
  IC50: 121 µM

## FC(F)(F)c1ccc(Cn2cc[nH]c2=S)cc1
[1]
  inhibition: 25%
[12]
  Kis: 9.04 µM

## COc1ccc(Cn2ccnc2S)cc1S(N)(=O)=O
[1]
  inhibition: 7%
